{"data": "Measured values collected from several papers", "organism": "Klebsiella pneumoniae", "note": "Each line is one published result; the experiments were not run side by side."}
{"Compound": "C[C@@H](O)[C@H]1C(=O)N2C(C(=O)O)=C(SCCNC=N)C[C@H]12", "assay": "microbial growth, broth dilution", "quantity": "MIC", "result": "0.5 µg/mL"}
{"Compound": "C[C@@H](O)[C@H]1C(=O)N2C(C(=O)O)=C(SCCN=CN)C[C@H]12", "assay": "microbial growth, broth dilution", "setting": "clinical isolate", "quantity": "MIC90", "result": "256 µg/mL"}
{"Compound": "COc1cc(C=Nc2ccc(C)cc2Cl)ccc1O", "assay": "microbial growth, disc diffusion", "setting": "2000 µg/mL, 24 h", "quantity": "inhibition zone", "result": "15 mm"}
{"Compound": "CC(C)(O/N=C(\\C(=O)N[C@@H]1C(=O)N2C(C(=O)[O-])=C(C[n+]3ccccc3)CS[C@H]12)c1csc(N)n1)C(=O)O", "assay": "microbial growth, broth dilution", "test system": "ATCC13883", "setting": "20 h", "quantity": "MIC", "result": "< 0.5 µg/mL"}
{"Compound": "CC(C)(C)OC(=O)N[C@H]1CCN(c2cc(C(=O)NCC(=O)O)ccc2NC(=O)c2cc(Br)c(Br)[nH]2)C1", "assay": "microbial growth, broth dilution", "test system": "ATCC700603", "quantity": "MIC", "result": "> 32 µg/mL"}
{"Compound": "C[C@H]1COc2c(N3CCN(C)CC3)c(F)cc3c(=O)c(C(=O)O)cn1c23", "assay": "microbial growth, broth dilution", "quantity": "MIC", "result": "> 16 µg/mL"}
{"Compound": "Cc1[nH]c(C(=O)Nc2ccc(C(=O)NCC(=O)O)cc2N2CC[C@H](N)C2)c(Cl)c1Cl.Cl", "assay": "microbial growth, broth dilution", "test system": "ATCC700603", "quantity": "MIC", "result": "> 32 µg/mL"}
{"Compound": "COc1cc(C=Nc2ccccc2Br)ccc1O", "assay": "microbial growth, disc diffusion", "setting": "2000 µg/mL, 24 h", "quantity": "inhibition zone", "result": "14.7 mm"}
{"Compound": "CC(C)(C)OC(=O)N1CCN(c2cc(C(=O)NCC(=O)O)ccc2NC(=O)c2cc(Br)c(Br)[nH]2)CC1", "assay": "microbial growth, broth dilution", "test system": "ATCC700603", "quantity": "MIC", "result": "> 32 µg/mL"}
{"Compound": "C[C@@H](O)[C@H]1C(=O)N2C(C(=O)O)=C(SCCN=CN)C[C@H]12", "assay": "microbial growth, disc diffusion", "setting": "2000 µg/mL, 24 h", "quantity": "inhibition zone", "result": "20.5 mm"}
{"Compound": "Cl.N[C@H]1CCN(c2cc(C(=O)NCC(=O)O)ccc2NC(=O)c2cc(Br)c(Br)[nH]2)C1", "assay": "microbial growth, broth dilution", "test system": "ATCC700603", "quantity": "MIC", "result": "> 32 µg/mL"}
{"Compound": "C[C@H]1COc2c(N3CCN(C)CC3)c(F)cc3c(=O)c(C(=O)O)cn1c23", "assay": "microbial killing", "test system": "ATCC27736", "quantity": "MBC", "result": "0.06 µg/mL"}
